Data as given in ChEMBL document CHEMBL4513216, “Probing the Open Global Health Chemical Diversity Library for Multistage-Active Starting Points for Next-Generation Antimalarials” (ACS Infect Dis, 2020).

Test: Toxicity liver stage against HepG2, at 10uM
Assay type: cell-based
Parameters: test concentration 10 uM, cell line HepG2-A16-CD81EGFP
Settings: human, HepG2-A16-CD81EGFP cells; read-out: INHIBITION
In short: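 Uninfected HepG2-A16-CD81EGFP cells, 3 × 10^3 per well, 1536-well, plated on prespotted compound at 10 μM final, parasite-free screening media added to match infected plates; puromycin 10 μM positive, DMSO 0.5% negative; run in parallel with 48 h PbLuc assay at 37 °C, 5% CO2; viability by CellTiter-Glo luminescence, normalized to controls.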

In order of rising cytotoxicity at 10 µM:
1. O=C(NCc1cccs1)[C@H]1CO[C@H]2CCN(C3CCCC3)C[C@H]2C1  -110%
2. CC(C)C(=O)N1CCC2(COCc3cnc(-c4cccnc4)nc32)C1 (stereo not given)  -102%
3. Cn1cc(-c2ncc3c(c2C(=O)O)CCN(CC2CCOC2)C3)cn1 (stereo not given)  -94.6%
4. Cn1ccc(CN2CCC3(CCCN3CC3CC3)CC2)n1  -92.4%
5. CC(NCc1nnc2n1CCCC2)c1nc(-c2cccs2)no1 (stereo not given)  -39.5%
6. CCc1nc(CN2CCCN(C(=O)CC3CCCC3)CC2)cs1  -25.2%
7. CNC(=O)c1cnc2c(C)csc2c1  -22.3%
8. CN(C)c1ccc(NC(=O)NCc2cccnc2N(C)C)cn1  -20.9%
9. CN(C)Cc1ccnc(C2CN(CCc3ccccc3)CCO2)n1 (stereo not given)  -16.5%
10. Cc1noc(C)c1CC(=O)N1CCC(Nc2cccnn2)CC1  -15.8%
11. Cc1nccn1C1CCCN(C(=O)c2cccc3c2OCO3)C1 (stereo not given)  -14.1%
12. O=C(CCN1CCSCC1c1ccccc1)N1CCOCC1 (stereo not given)  -12.5%
13. Cc1nc(CC(=O)N2CCn3c(nnc3C(C)C)C2)cs1  -12.3%
14. Cc1ccc(C(=O)N(C)Cc2ccc3c(c2)OCO3)c(=O)[nH]1  -12%
15. COCCN1C(=O)[C@]2(CC[C@@H]3CN(C(=O)NCC(C)C)C[C@@H]32)N=C1C  -11.8%
16. CCc1cnc(C)nc1NC(CC)c1cnn(C)c1 (stereo not given)  -11.7%
17. CCCn1cc(C(=O)N2CCCC(Cc3nccs3)C2)cn1 (stereo not given)  -11.4%
18. CC(C)CN1CCC(C(=O)Nc2cc(C(F)(F)F)c[nH]c2=O)CC1  -11.3%
19. CCOCC(=O)N1CSCC1C(=O)N(C)Cc1ccco1 (stereo not given)  -11%
20. Cc1nccc([C@H]2C[C@@H]3CCN(S(=O)(=O)N(C)C)C[C@H]3O2)n1  -10.8%
21. O=C(c1n[nH]c2c1CCN(Cc1nccs1)C2)N1CCCC1  -10.7%
22. O=C(O)[C@@H]1CN(C(=O)CC2CCCC2)C[C@H]1c1ccc(F)cc1  -10.2%
23. c1cnnc(NCC2CN(Cc3cccc4c3OCCO4)CCO2)c1 (stereo not given)  -9.93%
24. Cc1ncc2c(n1)CN(c1ncnc3[nH]ccc13)CC2  -8.92%
25. COc1cccc(-n2c(C)cc(C(=O)O)c2C)c1  -8.65%
26. CNc1nc(C(=O)N2CCC3(CCCN(C)C3=O)C2)cs1 (stereo not given)  -8.57%
27. CCN1CCN(c2ccc(F)cc2C(C)NCc2ccnn2C)CC1 (stereo not given)  -8.33%
28. Cc1cccc(-c2nnc(C(C)NCCn3cc(C)cn3)o2)c1 (stereo not given)  -8.32%
29. Cc1n[nH]c(C2CN(C(=O)c3ccon3)CCO2)n1 (stereo not given)  -8.27%
30. O=C(NCc1ccccn1)NCc1ccc(Cl)s1  -7.52%
31. O=C(CCCC(=O)NCc1cccc(Br)c1)NCCN1CCCC1  -7.47%
32. COCc1ncc(CN2CC[C@@H](NC(=O)c3cccnc3)[C@H](O)C2)cn1  -7.28%
33. COCCN(C)C[C@@H]1CN(C(=O)c2sc3ccccc3c2C)C[C@@H]1CO  -7.13%
34. O=C(c1ccc2c(c1)CCCC2)N1CCOCC1c1ncon1 (stereo not given)  -7%
35. O=C(NCCN1CCOCC1)c1cc(-c2ccc(Cl)s2)[nH]n1  -6.58%
36. CC(C)(N)c1cn(C2CCN(C(=O)CCC3CCCCC3)CC2)nn1  -6.53%
37. CCNc1ncc(C(=O)N2CCC(c3ccccc3C(=O)O)C2)cn1 (stereo not given)  -6.41%
38. CS(=O)(=O)N1CCCC(n2nnn(-c3ccccc3)c2=O)C1 (stereo not given)  -6.17%
39. CC(C)c1nc(C2CCCN2CC(=O)N2CCc3ccccc32)no1 (stereo not given)  -5.84%
40. C[C@]1(O)CN(Cc2cccc(C(=O)O)c2)CC[C@@H]1Oc1cccc(F)c1  -5.64%
41. c1coc(-c2nnc(CN3CCCC3Cn3cncn3)o2)c1 (stereo not given)  -5.46%
42. c1ccc(CN2CCC(NCCSc3cnn[nH]3)CC2)cc1  -5.16%
43. CC(C)c1nccn1C(C)C(=O)NC1Cc2ccccc2C1 (stereo not given)  -5.03%
44. CCN1CC(C(=O)NCc2noc(Cc3ccccc3)n2)CCC1=O (stereo not given)  -4.7%
45. COCCOc1cccc(CNC(=O)CN2CCN(C)CC2C)c1 (stereo not given)  -4.07%
46. COc1ncc(NS(=O)(=O)c2ccc(F)cc2F)cn1  -3.96%
47. CCc1nc(C2CCCN2C(=O)CCc2cccs2)no1 (stereo not given)  -3.19%
48. CCc1nc(C2CCCN2C(=O)CCc2cscn2)no1 (stereo not given)  -3.12%
49. CC(C)CN(CC(=O)O)C(=O)c1ccc(F)cc1  -2.83%
50. CC(C)(C)c1nnc(CN2CCCC2c2noc(C3CC3)n2)o1 (stereo not given)  -2.75%
51. OC(COCc1cccs1)CN1CCC(c2ccn[nH]2)CC1 (stereo not given)  -2.66%
52. O=C1CO[C@H]2CN(S(=O)(=O)c3ccccc3)C[C@H]2N1c1ccccc1  -2.6%
53. CC(C)C(NC(=O)NCc1cccnc1N(C)C)c1cccs1 (stereo not given)  -1.86%
54. O=C1N[C@@H]2CCN(C(=O)c3ccccc3)[C@@H]2C(=O)N1Cc1ccccc1  -1.84%
55. O=C1N[C@@H]2CCN(C(=O)C3CC3)[C@@H]2C(=O)N1c1ccc(F)cc1  -1.8%
56. O=C(NCCc1ccc(F)cc1)NCC(O)c1cccc(F)c1 (stereo not given)  -1.14%
57. O=C(NCCSCc1ccco1)c1ccc(N2CCOCC2)cc1  -0.971%
58. O=c1cc(CN2CCC(CCc3ccc(O)cc3)CC2)[nH]c(=O)[nH]1  -0.885%
59. c1cnn(CC2CN(Cc3noc(C4CC4)n3)CCO2)c1 (stereo not given)  -0.842%
60. COc1c(C(=O)NC(C)Cc2ccccc2Cl)c(C)nn1C (stereo not given)  -0.686%
61. CCN1CCCN(c2ccc(-n3ccc(C)n3)nn2)CC1  -0.553%
62. CCn1cc(C(=O)N2CCCN(c3cccnn3)CC2)c2ccccc21  -0.418%
63. CC(C)Cn1cncc1CNC1CCCNC1 (stereo not given)  -0.391%
64. COc1ccc(S(=O)(=O)N[C@H]2CN(C(C)=O)C[C@@H]2C(C)C)cc1F  -0.277%
65. O=C1CCC[C@]2(CN(S(=O)(=O)N3CCCCC3)C[C@H]2c2cccnc2)N1  -0.217%
66. O=C(c1ccc2c(c1)OCCCO2)N1CCCCC1C1OCCO1 (stereo not given)  -0.158%
67. Cc1cc(NC(=O)Cn2cnc(-c3cccs3)cc2=O)sn1  0.0962%
68. COCc1c(Cl)cccc1NC(=O)NCc1cccc(N(C)C)n1  0.217%
69. O=C1CCC2(CCN(Cc3ccsc3)CC2)N1Cc1ccccc1  0.552%
70. O=C(CNC(=O)C1CCCC1)NCC(O)c1ccc2ccccc2c1 (stereo not given)  0.587%
71. COc1ccc(Nc2nc(N)c(C(C)=O)s2)cc1Cl  0.833%
72. Cc1nc(CN2CCOC(CN(C)c3cccnn3)C2)cs1 (stereo not given)  0.938%
73. Cc1nc(C(=O)N2CCN(S(C)(=O)=O)CC2)c(-c2cccc(F)c2)s1  1.37%
74. O=C(NC[C@H]1OC[C@@H](NCc2ccccc2)[C@@H]1O)Nc1ccccc1  1.97%
75. CC(=O)N1CC(C)CN(Cc2ccon2)c2ccccc21 (stereo not given)  2%
76. CC1CCN(S(=O)(=O)c2cccn(CC(=O)N3CCOCC3)c2=O)CC1  2.11%
77. COc1cccc(CN2CC(=O)N(c3ccccc3C)CC2C)c1OC (stereo not given)  2.24%
78. Cc1cnn(CC2CCCCN2Cc2nnc(C3CC3)n2C)c1 (stereo not given)  2.36%
79. CCCc1n[nH]c(C2CN(CCNS(=O)(=O)CC)CCO2)n1 (stereo not given)  2.43%
80. Cc1ccc(CN(C(=O)c2cccc(NC(N)=O)c2)C2CC2)o1  2.69%
81. COc1cc(-n2ccnc2-c2ccc(C(=O)O)s2)ccc1NC(C)=O  2.74%
82. O=C1CC[C@H]2[C@@H](CCN2Cc2ccco2)N1  2.82%
83. O=C1CCCC2(CCN(C(=O)c3ccccn3)CC2)N1  3.03%
84. Cc1[nH]c2c(F)cccc2c1CC(=O)N1CCCC(N)CC1 (stereo not given)  3.26%
85. CC(C)=CCN1CCN(C(=O)c2cc(C(C)C)on2)[C@H]2CS(=O)(=O)C[C@H]21  3.54%
86. CSCc1noc(Cn2ncn3cccc3c2=O)n1  4.44%
87. CC(C)NC(=O)C1CN(C(=O)Nc2ccccc2)CC12CCOCC2 (stereo not given)  4.58%
88. COCC1CC2(CCN(C(=O)c3ccco3)CC2)CN1C(C)C (stereo not given)  4.71%
89. CN(CCn1cnnc1)C(=O)c1ccnc(OC2CCC2)c1  5.1%
90. Cc1ccc2c(c1)C(NCc1ccccn1)CC2 (stereo not given)  5.47%
91. O=C(CCn1cccn1)NS(=O)(=O)N1CCCc2ccccc21  5.65%
92. CS(=O)(=O)N1CCO[C@@H]2CN(C(=O)c3ccnnc3)C[C@@H]2C1  5.97%
93. COCCO[C@@H]1CCN(Cc2csc(C)n2)[C@H]1Cc1ccccc1  5.98%
94. COC(=O)CN(C(=O)c1ccc(Cl)o1)c1cccc(F)c1  6.11%
95. COc1ccccc1-n1nc(C(C)C)nc1Cc1nnc(N)s1  6.48%
96. CC(C)n1cc(C(=O)N2Cc3ccccc3OC3(CCOCC3)C2)cn1  6.61%
97. CCCc1n[nH]c(C2CN(C(=O)Cc3ccc(C)nc3)CCO2)n1 (stereo not given)  6.73%
98. O=C(c1cccnc1)N1CCc2[nH]nc(Nc3ccccc3)c2C1  6.83%
99. CCc1cc(-c2cc[nH]n2)nc(N2CCOCC2)n1  7.04%
100. Cc1cccc2c1ccn2CCC(=O)O  7.47%
101. O=C(c1cnc(O)cn1)N1CCCC1c1nc2cc(F)ccc2[nH]1 (stereo not given)  7.72%
102. CN(C)c1nccnc1C1CCN(C2CCCCC2O)CC1 (stereo not given)  8.12%
103. O=C([C@H]1CCCO1)N1CCC2(CC1)C(=O)N(CC1CC1)c1ccccc12  8.5%
104. O=C(NC1CC1)C1CCc2nnc(-c3cccc(C(F)(F)F)c3)n21 (stereo not given)  8.6%
105. CN(C)C(=O)c1nc(-c2ccc(S(C)(=O)=O)cc2)c2ccccn12  8.77%
106. COCCNC(=O)c1nc(NS(=O)(=O)c2ccccc2)sc1C  9.18%
107. COc1c(C2CCCN2c2ncnc3c2CCC3)c(C)nn1C (stereo not given)  10.5%
108. N#Cc1c(N2CCCN(C3CCOCC3)CC2)nc2ccccn12  14.7%
109. COCCNC(=O)C1(CCCc2cccnc2)CCCN1C (stereo not given)  20.1%
110. COc1ccc(C(C#N)NC(=O)Cc2ccc(F)c(F)c2)c(OC)c1 (stereo not given)  21.6%
